# Legend:
# Dihydrofolate reductase = target: T1, Dihydrofolate reductase (Bos taurus, UniProt P00376); experiment: Concentration required for inhibition of beef liver dihydrofolate reductase
# T1 sequence (P00376 whole entry): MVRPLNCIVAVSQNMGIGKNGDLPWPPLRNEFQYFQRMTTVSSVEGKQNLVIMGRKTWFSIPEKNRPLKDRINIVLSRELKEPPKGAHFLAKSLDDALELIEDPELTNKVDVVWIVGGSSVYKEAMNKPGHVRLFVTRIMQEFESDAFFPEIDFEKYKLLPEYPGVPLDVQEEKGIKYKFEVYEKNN
# CAKI-1 [1] = experiment: Inhibition of colony formation of Caki-1 cells by amide-linked conjugate of MTX and Dal K-20; type: functional, cell-based; conditions: Homo sapiens
# Procedure, shortened: (§1)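 Single-cell suspensions (>99% trypan blue-excluding) of M21 melanoma or Caki-1 renal carcinoma cells, 1 × 10⁶ cells/mL in McCoy's medium with 15% dialyzed FCS, exposed 6 h at 37 °C to agent, washed three times, plated in 0.3% agar over 0.5% agar base (10⁴ cells/plate). Incubated at 37 °C, 5% CO₂. Colonies >30 cells counted visually at 14 days, three plates per concentration.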
# M21 [2] = experiment: Colony count at 20 ug/mL of amide-linked conjugate (regiospecific coupling) of MTX and Dal K-20 in melanoma M21 cells; conditions: Homo sapiens
# M21 [3] = experiment: Colony count at 10 ug/mL of amide-linked conjugate of MTX and Dal K-20 in melanoma M21 cells; conditions: Homo sapiens
# M21 [4] = experiment: Colony count at 15 ug/mL of amide-linked conjugate of MTX and Dal K-20 in melanoma M21 cells; conditions: Homo sapiens
# CAKI-1 [5] = experiment: Inhibition of colony formation of Caki-1 cells by amide-linked conjugate (regiospecific coupling) of MTX and Dal K-20; type: functional, cell-based; conditions: Homo sapiens; procedure, shortened: as §1
# M21 [6] = experiment: Colony count at 20 ug/mL of amide-linked conjugate of MTX and Dal K-20 in melanoma M21 cells; conditions: Homo sapiens
# M21 [7] = experiment: Colony count at 15 ug/mL of hydrazone-linked conjugate (regiospecific coupling) of MTX and Dal K-20 in melanoma M21 cells; conditions: Homo sapiens
# M21 [8] = experiment: Colony count at 10 ug/mL of hydrazone-linked conjugate (regiospecific coupling) of MTX and Dal K-20 in melanoma M21 cells; conditions: Homo sapiens
# CAKI-1 [9] = experiment: Inhibition of colony formation of Caki-1 cells by MTX; type: functional, cell-based; conditions: Homo sapiens; procedure, shortened: as §1
# M21 [10] = experiment: Colony count at 15 ug/mL of amide-linked conjugate (regiospecific coupling) of MTX and Dal K-20 in melanoma M21 cells; conditions: Homo sapiens
# M21 [11] = experiment: Colony count at 20 ug/mL of hydrazone-linked conjugate (regiospecific coupling) of MTX and Dal K-20 in melanoma M21 cells; conditions: Homo sapiens
# M21 [12] = experiment: Colony count at 20 ug/mL of hydrazone-linked conjugate of MTX and Dal K-20 in melanoma M21 cells; conditions: Homo sapiens
# CAKI-1 [13] = experiment: Inhibition of colony formation of Caki-1 cells by hydrazone-linked conjugate (regiospecific coupling) of MTX and Dal K-20; type: functional, cell-based; conditions: Homo sapiens; procedure, shortened: as §1
# M21 [14] = experiment: Colony count at 10 ug/mL of hydrazone-linked conjugate of MTX and Dal K-20 in melanoma M21 cells; conditions: Homo sapiens
# CAKI-1 [15] = experiment: Inhibition of colony formation of Caki-1 cells by hydrazone-linked conjugate of MTX and Dal K-20; type: functional, cell-based; conditions: Homo sapiens; procedure, shortened: as §1
# M21 [16] = experiment: Colony count at 15 ug/mL of hydrazone-linked conjugate of MTX and Dal K-20 in melanoma M21 cells; conditions: Homo sapiens
# M21 [17] = experiment: Colony count at 10 ug/mL of amide-linked conjugate (regiospecific coupling) of MTX and Dal K-20 in melanoma M21 cells; conditions: Homo sapiens
smiles,measurement,setting,value
CN(Cc1cnc2nc(N)nc(N)c2n1)c1ccc(C(=O)NC(CCC(=O)NN)C(=O)NN)cc1 (stereo unspecified),IC50,Dihydrofolate reductase,37.9 µM
CN(Cc1cnc2nc(N)nc(N)c2n1)c1ccc(C(=O)NC(CCC(=O)NN)C(=O)OC(C)(C)C)cc1 (stereo unspecified),IC50,Dihydrofolate reductase,41.2 µM
CN(Cc1cnc2nc(N)nc(N)c2n1)c1ccc(C(=O)NC(CCC(=O)NN)C(=O)O)cc1 (stereo unspecified),IC50,Dihydrofolate reductase,30.7 µM
COC(=O)CCC(NC(=O)c1ccc(N(C)Cc2cnc3nc(N)nc(N)c3n2)cc1)C(=O)O (stereo unspecified),IC50,Dihydrofolate reductase,25.4 µM
CN(Cc1cnc2nc(N)nc(N)c2n1)c1ccc(C(=O)N[C@@H](CCC(=O)O)C(=O)O)cc1 [METHOTREXATE],IC50,CAKI-1 [1],4.5 µg/mL
same,colony count,M21 [2],112 colonies/plate
same,colony count,M21 [3],109 colonies/plate
same,colony count,M21 [4],117 colonies/plate
same,IC50,CAKI-1 [5],3.3 µg/mL
same,colony count,M21 [6],119 colonies/plate
same,colony count,M21 [7],121 colonies/plate
same,colony count,M21 [8],120 colonies/plate
same,IC50,CAKI-1 [9],25 µg/mL
same,colony count,M21 [10],118 colonies/plate
same,colony count,M21 [11],115 colonies/plate
same,colony count,M21 [12],108 colonies/plate
same,IC50,CAKI-1 [13],3 µg/mL
same,colony count,M21 [14],112 colonies/plate
same,IC50,CAKI-1 [15],3.4 µg/mL
same,colony count,M21 [16],109 colonies/plate
same,colony count,M21 [17],115 colonies/plate
